We go through 16 compounds from ChEMBL document CHEMBL4000145, “Discovery and Optimization of a Porcupine Inhibitor” (J Med Chem, 2015).

Data set [1] deals with T1, Protein-serine O-palmitoleoyltransferase porcupine (Homo sapiens, UniProt Q9H237).
T1 sequence (Q9H237 whole entry): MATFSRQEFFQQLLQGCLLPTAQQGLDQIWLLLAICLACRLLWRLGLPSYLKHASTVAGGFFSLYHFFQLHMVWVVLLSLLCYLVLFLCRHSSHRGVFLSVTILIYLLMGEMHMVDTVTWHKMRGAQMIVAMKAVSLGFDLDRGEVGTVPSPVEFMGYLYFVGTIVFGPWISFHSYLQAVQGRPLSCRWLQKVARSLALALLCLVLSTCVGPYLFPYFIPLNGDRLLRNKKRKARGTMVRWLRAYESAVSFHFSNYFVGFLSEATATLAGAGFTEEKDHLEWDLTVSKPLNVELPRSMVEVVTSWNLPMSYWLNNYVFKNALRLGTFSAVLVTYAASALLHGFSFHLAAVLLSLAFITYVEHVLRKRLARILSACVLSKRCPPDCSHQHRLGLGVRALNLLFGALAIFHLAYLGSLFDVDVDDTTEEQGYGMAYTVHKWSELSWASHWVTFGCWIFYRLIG
In words: Inhibition of porcupine (unknown origin) expressed in HEK293-STF3A cells assessed as inhibition of Wnt signaling by measuring decrease in beta-catenin-mediated transcriptional activity after 24 hrs by Steady-Glo luciferase assay. It is filed as cell-based. The method in brief: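 HEK293-STF3A cells, 2 × 10⁴ per well, incubated overnight at 37 °C. Serially diluted compound added at final 50 μM to 1.5 nM. After 1 day, Steady-Glo luciferase added for 10 min at room temperature and luminescence read. IC50 derived from the dilution series.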

For another data set, the target named is Cytochrome P450 3A4 (Homo sapiens, UniProt P08684). In words: Inhibition of CYP3A4 (unknown origin).
Another data set has as its target Cytochrome P450 2D6 (Homo sapiens, UniProt P10635). In words: Inhibition of CYP2D6 (unknown origin).
Data set [2] in a line: Intrinsic clearance in mouse liver microsomes. It is filed as ADME, microsome. The note with it: read-out: CLH. On the technique in general: Liver microsomes are a subcellular fraction often used to study metabolism.
A further data set relates to HEK293. In words: Inhibition of beta-catenin-mediated transcriptional activity in Wnt3A knock out HEK293-STF cells preincubated for 4 hrs followed by Wnt-3A conditioned medium addition measured after 24 hrs by Steady-Glo luciferase assay. The note with it: Homo sapiens.
A short description of data set [3]: Cytotoxicity against HEK293 cells assessed as cell viability after 1 day by CellTiter-Glo luminescent assay. The note with it: human.
The nature of data set [4]: Thermodynamic solubility of the compound at pH 7.4. Type of data set: physicochemical. The note with it: buffer, read-out: Therm_solubility. The method in brief:
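Compound at 500 μM from DMSO stock in pH 7.4 buffer, 1.0% DMSO. Incubated 18 h, then vacuum filtered. Filtrate mixed 1:1 with 1-propanol and quantified by UV spectroscopy.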

The nature of data set [5]: Permeability of the compound at pH 7.4 by PAMPA assay. The note with it: read-out: permeability. Type of data set: physicochemical.
A short description of data set [6]: Oral bioavailability in mouse. It is filed as ADME, organism-based. The note with it: in vivo.
Data set [7] addresses T2, Protein-serine O-palmitoleoyltransferase porcupine (Homo sapiens) (UniProt Q9H237).
T2 sequence (whole entry): T1 sequence (Q9H237 whole entry)
Nature of the data set: Inhibition of PORCN-mediated V5-tagged Wnt3A palmitoylation in human HeLa cells at 100 nM measured after over night incubation by Western blot analysis. It is filed as cell-based. The gist of the method: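 HeLa cells seeded 3 × 10⁶ per 10 cm dish, overnight at 37 °C, then transfected with 5 μg pcDNA3.2/V5-Wnt3a. After 6 h, washed and given 100 μM ω-alkynyl palmitate in medium with 5% fatty-acid-free BSA plus compound (100 nM) or DMSO, overnight at 37 °C. From 600 μg lysate, V5-Wnt3a was immunoprecipitated and click-reacted with biotin azide. Blot read-outs: anti-V5/anti-mouse Dylight 680 for total, streptavidin-Dylight 800 for acylated.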
On the technique in general: A western blot detects proteins with antibodies after separation by electrophoresis.

The next data set relates to HT-1080. In words: Inhibition of luciferase expression in human HT1080 cells after 24 hrs. It is filed as functional, cell-based. The method in brief:
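HT1080 cells seeded at 150 000 per well a day before transfection. Transfected with control or murine PORCN plasmid (100 ng) plus Wnt/β-catenin reporter (550 ng) and Wnt3a (50 ng). Treated with serial dilutions from 625 to 0.2 nM at 0.1% DMSO final. Luciferase measured in lysate 24 h post-transfection.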

Data set [8] deals with Mus musculus. Nature of the data set: Antitumor activity in Balb/c mouse MMTV-Wnt1 model assessed as tumor growth inhibition at 1 mg/kg administered once daily for 14 days via oral gavage relative to vehicle treated control. It is filed as functional. The note with it: 336 h, read-out: TGI. The gist of the method:
(§1)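 Orthotopic MMTV-Wnt1 tumor fragments implanted in mammary fat pads of Balb/c nude mice. Dosing began 14 days later (day 1), with 10 mice per group and mean tumor volume 103–107 mm³. Oral gavage once daily for 14 days at 10 mL/kg in 50% PEG 400/deionized water. Doses were 1, 3 or 10 mg/kg. Caliper volumes gave %TGI versus vehicle at day 14. Statistics by one-way ANOVA with Dunnett's test.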

Data set [9] has as its system Mus musculus. Nature of the data set: Antitumor activity in Balb/c mouse MMTV-Wnt1 model assessed as tumor growth inhibition at 3 mg/kg administered once daily for 14 days via oral gavage relative to vehicle treated control. It is filed as functional. The note with it: 336 h, read-out: TGI. The method in brief: as §1
The test system of data set [10] is Mus musculus. In words: Antitumor activity in Balb/c mouse MMTV-Wnt1 model assessed as tumor growth inhibition at 10 mg/kg administered once daily for 14 days via oral gavage relative to vehicle treated control. It is filed as functional. The note with it: 336 h, read-out: TGI. The gist of the method:
as §1

Data set [11] has as its system Mus musculus. Nature of the data set: Antitumor activity in Balb/c mouse MMTV-Wnt1 model assessed as tumor growth inhibition administered once daily for 14 days via oral gavage. It is filed as functional. The method in brief: as §1
A short description of data set [12]: Oral bioavailability in mouse at 5 mg/kg. The note with it: in vivo. It is filed as ADME, organism-based.
Data set [13] can be described thus: Cmax in mouse at 5 mg/kg, po. It is filed as ADME, organism-based. More on the design: dose 5 mg/kg, route oral. The note with it: in vivo.
Data set [14] can be described thus: Half life in mouse at 1 mg/kg, iv. Type of data set: ADME, organism-based. The note with it: in vivo.
The nature of data set [15]: AUC (0 to last) in mouse at 5 mg/kg, po. It is filed as ADME, organism-based. The arrangement: dose 5 mg/kg, time 0 - last, route oral. The note with it: in vivo.
Data set [16] concerns the target T3, Protein-serine O-palmitoleoyltransferase porcupine (Mus musculus) (UniProt Q9JJJ7).
T3 sequence (whole entry): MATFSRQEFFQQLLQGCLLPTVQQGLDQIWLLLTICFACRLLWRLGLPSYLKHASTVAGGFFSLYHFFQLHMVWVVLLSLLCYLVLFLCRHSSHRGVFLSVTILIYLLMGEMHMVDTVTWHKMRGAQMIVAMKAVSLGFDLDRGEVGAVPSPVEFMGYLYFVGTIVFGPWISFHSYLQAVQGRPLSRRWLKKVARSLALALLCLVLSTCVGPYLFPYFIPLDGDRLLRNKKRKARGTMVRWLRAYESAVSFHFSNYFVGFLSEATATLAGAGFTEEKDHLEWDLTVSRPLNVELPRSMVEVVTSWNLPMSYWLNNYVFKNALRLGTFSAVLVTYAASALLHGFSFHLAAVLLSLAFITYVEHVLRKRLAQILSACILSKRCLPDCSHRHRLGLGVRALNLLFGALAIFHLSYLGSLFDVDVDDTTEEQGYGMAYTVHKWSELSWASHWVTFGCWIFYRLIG
The note with it: 0.2 to 625 nM.

≈ marks a conversion by molar mass, not a printed value. Calls of active or inactive are those of the source. Where only a bound is given, the exact number is not on record here.

Cytochrome P450 3A4, sequence (P08684 whole entry): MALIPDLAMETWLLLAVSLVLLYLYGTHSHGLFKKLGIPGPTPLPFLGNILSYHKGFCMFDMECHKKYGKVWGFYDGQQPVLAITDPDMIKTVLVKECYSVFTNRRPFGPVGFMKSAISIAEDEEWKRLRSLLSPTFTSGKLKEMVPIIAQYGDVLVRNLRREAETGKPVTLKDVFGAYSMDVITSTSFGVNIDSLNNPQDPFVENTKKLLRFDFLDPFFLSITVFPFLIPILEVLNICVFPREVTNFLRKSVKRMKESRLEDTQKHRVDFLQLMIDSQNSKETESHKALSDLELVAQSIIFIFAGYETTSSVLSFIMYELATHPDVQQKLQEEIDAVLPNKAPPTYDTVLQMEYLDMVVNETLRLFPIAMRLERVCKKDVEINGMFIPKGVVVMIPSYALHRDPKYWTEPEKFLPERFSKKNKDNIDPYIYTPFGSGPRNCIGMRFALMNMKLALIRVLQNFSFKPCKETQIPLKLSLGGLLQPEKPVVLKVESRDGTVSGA
Cytochrome P450 2D6, sequence (P10635 whole entry): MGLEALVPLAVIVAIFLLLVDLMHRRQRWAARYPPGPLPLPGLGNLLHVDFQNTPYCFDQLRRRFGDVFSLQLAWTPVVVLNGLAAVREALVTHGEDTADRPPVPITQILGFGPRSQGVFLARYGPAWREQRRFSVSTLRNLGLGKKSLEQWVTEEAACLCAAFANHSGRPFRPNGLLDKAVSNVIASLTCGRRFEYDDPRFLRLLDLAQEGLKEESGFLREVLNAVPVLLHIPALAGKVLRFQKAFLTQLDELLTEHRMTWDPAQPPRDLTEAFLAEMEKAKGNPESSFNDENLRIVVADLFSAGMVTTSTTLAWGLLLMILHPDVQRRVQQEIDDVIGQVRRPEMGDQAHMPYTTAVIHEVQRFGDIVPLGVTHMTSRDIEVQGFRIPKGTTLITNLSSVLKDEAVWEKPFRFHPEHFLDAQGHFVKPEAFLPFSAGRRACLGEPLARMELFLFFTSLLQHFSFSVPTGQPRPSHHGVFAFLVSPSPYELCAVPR

As to `O=C(Nc1ccc(-c2ccccc2)cc1)[C@H]1CCCN1c1ccc(-n2ccnc2)cc1`, the IC50 (as a rule, the concentration at which inhibition is half-maximal) in [1] worked out at 33 µM.

For `Cc1nccn1-c1ccc(OCC(=O)Nc2ccc(-c3ccccc3)cc2)cc1`, the IC50 in data set [1] came out at 0.002 µM; against Cytochrome P450 3A4 it was 5.2 µM; on Cytochrome P450 2D6, 1.9 µM.

Regarding `O=C(CNc1ccc(-n2ccnc2)cc1)Nc1ccc(-c2ccccc2)cc1`, the IC50 in data set [1] was found to be 0.03 µM. In addition, the microsomal CLint in [2] came out at 11 µL/min/mg.

For `Cn1nccc1-c1ccc(OCC(=O)Nc2ccc(-c3ccccc3)cc2)cc1`, the IC50 in data set [1] is 0.004 µM; on Cytochrome P450 3A4, greater than 20 µM; against Cytochrome P450 2D6, greater than 20 µM.

Take `C[C@H](Oc1ccc(-n2ccnc2)cc1)C(=O)Nc1ccc(-c2ccccc2)cc1`: the IC50 in [1] was 0.007 µM. In addition, the microsomal CLint in [2] was 85 µL/min/mg.

In the case of `O=C(Nc1ccc(-c2ccccc2)cc1)[C@@H]1CCCN1c1ccc(-n2ccnc2)cc1`, the IC50 in data set [1] was found to be 0.04 µM. For the same compound, the microsomal CLint in data set [2] is 18 µL/min/mg.

Regarding `O=C(COc1ccc(-n2cccc2)cc1)Nc1ccc(-c2ccccc2)cc1`, the IC50 in data set [1] is greater than 50 µM.

Turning to `O=C(COc1ccc(-n2ccnc2)cc1)Nc1ccc(-c2ccccc2)cc1`, the IC50 in [1] is 0.015 to 0.019 µM; in the data set with HEK293 it was greater than 30 µM. For the same compound, the CC50 (as a rule, the concentration that lowers cell viability or growth by half) at 24 h in data set [3] was greater than 50 µM. The solubility thermodynamic in data set [4] was less than 1 µg/mL. Also, the Papp in data set [5] was less than 1 ×10⁻⁶ cm/s. Also, the bioavailability in data set [6] is less than 1%. For the same compound, the microsomal CLint in data set [2] stood at 37 µL/min/mg. Besides, the inhibition entry in [7] was “Active”.

As for `C[C@H](Nc1ccc(-c2ccnn2C)nc1)C(=O)Nc1ccc(-c2ccccc2)cn1`, the IC50 in data set [1] was 0.001 µM; at Cytochrome P450 3A4, greater than 20 µM; at Cytochrome P450 2D6 it was greater than 20 µM. Besides, the solubility thermodynamic in data set [4] came out at 4 µg/mL (≈ 10 µM). Also, in [5], the Papp amounted to 113 ×10⁻⁶ cm/s. Further, in data set [2], the microsomal CLint was determined as 8 µL/min/mg.

`C[C@@H](Oc1ccc(-n2ccnc2)cc1)C(=O)Nc1ccc(-c2ccccc2)cc1`: the IC50 in data set [1] is 0.13 µM. Also, the microsomal CLint in [2] was 63 µL/min/mg. Besides, the inhibition result in data set [7] was “Active”.

Consider `C[C@H](Nc1ccc(-n2ccnc2)cc1)C(=O)Nc1ccc(-c2ccccc2)cn1`, for which the IC50 in data set [1] was 0.005 µM. Besides, the microsomal CLint in data set [2] was 3.5 µL/min/mg.

With `C[C@H](Nc1ccc(-c2ccnn2C)nc1)C(=O)Nc1ccc(-c2cccnc2)nc1`, the results for the IC50 (in data set [1]; against Cytochrome P450 3A4; against Cytochrome P450 2D6) were 0.01 µM, greater than 20 µM and 3.3 µM, respectively. In [4], the solubility thermodynamic amounted to 102 µg/mL (≈ 255 µM). In addition, the Papp in data set [5] is 26.8 ×10⁻⁶ cm/s. In data set [2], the microsomal CLint worked out at 8 µL/min/mg.

Turning to `O=C(COc1ccc(-c2ccn[nH]2)cc1)Nc1ccc(-c2ccccc2)cc1`, the IC50 in data set [1] was greater than 50 µM.

In the case of `O=C(COc1ccc(-c2cnco2)cc1)Nc1ccc(-c2ccccc2)cc1`, the IC50 was 0.042 µM in [1], greater than 20 µM at Cytochrome P450 3A4 and greater than 20 µM on Cytochrome P450 2D6.

For the compound `C[C@H](Nc1ccc(-c2ccnn2C)nc1)C(=O)Nc1ccc(-c2cccnc2)cn1`, in the data set on HT-1080, the inhibition result is “Dose-dependent effect”. Also, the values for the IC50 (in data set [1]; against Cytochrome P450 3A4; against Cytochrome P450 2D6) were 0.001 µM, greater than 20 µM and 8 µM, respectively. For the same compound, in data set [4], the solubility thermodynamic is 72.5 µg/mL (≈ 181 µM). The Papp in [5] was 50.6 ×10⁻⁶ cm/s. For the same compound, the microsomal CLint in data set [2] was determined as 8 µL/min/mg. For the same compound, the inhibition entry in [7] and in data set [16] was “Active” throughout. Besides, in the data set on Mus musculus [8], the inhibition in vivo at 1 mg/kg is 50%. Besides, in the data set with Mus musculus [9], the inhibition in vivo at 3 mg/kg is 71%. Further, the inhibition in vivo at 10 mg/kg in the data set on Mus musculus [10] is 91%. In addition, the TGI entry with Mus musculus [11] is “Dose-dependent effect”. Moreover, the bioavailability in data set [12] was 106%. The highest level in data set [13] (Cmax) was 4270 ng/mL. For the same compound, the half-life (as a rule, the time needed for the level to fall by half in the phase considered) in [14] is 1.9 h. Moreover, the AUC(0-t) (in general, exposure summed from dosing to a finite time, without extrapolation to infinity) in [15] was 12300 ng·h/mL.

As for `C[C@@H](Nc1ccc(-n2ccnc2)cc1)C(=O)Nc1ccc(-c2ccccc2)cn1`, the IC50 in [1] stood at 0.689 µM. Besides, the microsomal CLint in data set [2] turned out to be 12 µL/min/mg.
